Converted amounts (≈) assume the structure as drawn. Starred links: 1 amine or outer side, 2 acyl side, 3 side chain; linkers in the order of their positions; H or OH if unused. Non-standard residues stand in square brackets, D forms with d. Residues, ends and D or L forms follow the SMILES beside them. Phe(4-NH(5-NH2triazol-3-yl)) = Nc1nc(Nc2ccc(C[C@H](N)C(=O)O)cc2)n[nH]1; X1 = Nc1nc(Nc2ccc(C[C@@H](N[*:1])C(=O)[*:2])cc2)n[nH]1; dPhe(4-Cl) = N[C@H](Cc1ccc(Cl)cc1)C(=O)O; d2Nal = N[C@H](Cc1ccc2ccccc2c1)C(=O)O; Lys(iPr) = CC(C)NCCCC[C@H](N)C(=O)O; d3Pal = N[C@H](Cc1cccnc1)C(=O)O
How the values were obtained:
[1] = Ratio of IC50 for rat GnRHR to IC50 for human GnRHR in HEK293 cells; format: functional
Rattus norvegicus [2] = assay: Inhibition of plasma testosterone levels in Sprague-Dawley rat at 19.6 uM, sc by enzyme-linked immunosorbent assay; format: functional
Outline: (§1)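 Intact adult male Sprague-Dawley rats (275–310 g, 3 per group) received subcutaneous mini-pumps for seven days. Solutions were in 1:3 DMSO/water: 19.6 μM (~0.66 nM/day/kg), or 9.8 μM (~0.33 nM/day/kg). Sham-operated controls. Plasma was sampled on days 3–7 and testosterone measured by ELISA. Values are means of days 4–7.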

[3] = molecular target: T1, Gonadotropin-releasing hormone receptor (Homo sapiens, UniProt P30968); assay: Antagonist activity at human GnRHR expressed in HEK293 cells assessed as inhibition of GnRH-induced luciferase response by reporter gene assay; format: functional, cell-based
T1 sequence (P30968 whole entry): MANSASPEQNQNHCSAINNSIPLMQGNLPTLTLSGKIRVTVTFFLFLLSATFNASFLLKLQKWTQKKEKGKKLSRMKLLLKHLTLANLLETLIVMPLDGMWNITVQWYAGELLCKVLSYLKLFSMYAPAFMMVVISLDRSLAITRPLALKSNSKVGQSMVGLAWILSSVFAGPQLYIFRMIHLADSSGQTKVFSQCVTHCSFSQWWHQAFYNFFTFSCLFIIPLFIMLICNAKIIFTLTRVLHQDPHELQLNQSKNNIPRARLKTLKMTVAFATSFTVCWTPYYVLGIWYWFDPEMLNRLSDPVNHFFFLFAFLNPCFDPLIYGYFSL
Outline: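 HEK293 cells stably expressing cloned human GnRHR and an LH alpha-subunit-promoter luciferase reporter, plated overnight. Compound in 1% DMSO was added 10 min before GnRH (1 nM final), then ≥5 h at 37 °C, 5% CO2, then luminescence. 11 half-log concentrations in duplicate. IC50 from four-parameter logistic fit, reported as geometric mean of ≥2 experiments.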

[4] = Solubility in 5% mannitol; format: physicochemical
[5] = molecular target: T2, Gonadotropin-releasing hormone receptor (Rattus norvegicus, UniProt P30969); assay: Antagonist activity at rat GnRHR expressed in HEK293 cells assessed as inhibition of GnRH-induced luciferase response by reporter gene assay; format: functional, cell-based
T2 sequence (P30969 whole entry): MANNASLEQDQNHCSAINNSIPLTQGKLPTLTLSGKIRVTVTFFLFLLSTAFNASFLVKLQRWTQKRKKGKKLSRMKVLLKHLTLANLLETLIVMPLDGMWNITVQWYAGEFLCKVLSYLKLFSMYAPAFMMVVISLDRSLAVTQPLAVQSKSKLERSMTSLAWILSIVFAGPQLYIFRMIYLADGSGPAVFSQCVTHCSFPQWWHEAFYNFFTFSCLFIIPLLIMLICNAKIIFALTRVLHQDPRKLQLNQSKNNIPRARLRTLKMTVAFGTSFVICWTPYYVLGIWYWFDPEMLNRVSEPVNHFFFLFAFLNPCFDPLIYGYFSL
Outline: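 Rat GnRHR stably expressed in HEK293 cells, transiently transfected with an NFAT-responsive luciferase reporter, plated after 16 h and assayed next day. Compound in 1% DMSO was given 10 min before 1 nM GnRH (final), ≥5 h at 37 °C, then luminescence. Duplicates at 11 half-log concentrations. IC50 by four-parameter logistic fit, geometric mean of ≥2 experiments.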

[6] = molecular target: T3, Gonadotropin-releasing hormone receptor (Homo sapiens) (UniProt P30968); assay: Antagonist activity at human GnRHR expressed in COS7 cells assessed as inhibition of GnRH-stimulated inositol phosphate production after 2 hrs; format: functional, cell-based; settings: COS-7, filed as antagonist
T3 sequence (whole entry): T1 sequence (P30968 whole entry)
Outline: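 COS-7 cells transiently transfected with WT hGnRH-R cDNA, labelled 18 h at 37 °C with 4 μCi/mL [3H]myo-inositol in inositol-free DMEM. Cells were washed in medium with 5 mM LiCl, then co-incubated 2 h at 37 °C with 10−8 M GnRH plus analogue at 10−8 to 10−5 M. IP was measured by Dowex anion-exchange and scintillation counting. Triplicate, repeated three or more times.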

Rattus norvegicus [7] = assay: Inhibition of plasma testosterone levels in Sprague-Dawley rat at 9.8 uM, sc by enzyme-linked immunosorbent assay; format: functional; outline: as §1

Row | SMILES | IC50 [3] | solubility [4] [mg/mL] | IC50 [5] | Activity [6] | Ratio IC50 [1] | Plasma testosterone level (Rattus norvegicus [2]) [ng/mL] | Activity (Rattus norvegicus [7]) [ng/mL]
1 | CS[C@H](NC(=O)[C@@H]1CCCN1C(=O)[C@H](CCCCNC(C)C)NC(=O)[C@H](CC(C)C)NC(=O)[C@@H](Cc1ccc(NC(C)=O)cc1)NC(=O)[C@H](Cc1ccc(NC(C)=O)cc1)NC(=O)[C@H](CO)NC(=O)[C@@H](Cc1cccnc1)NC(=O)[C@@H](Cc1ccc(Cl)cc1)NC(=O)[C@@H](Cc1ccc2ccccc2c1)NC(C)=O)C(N)=O | 0.8 nM (antagonist) | 50 (≈ 31.9 mM) | 1.7 nM (antagonist) | Antagonist | 2.13 | 2.21 | –
2 | CS[C@H](NC(=O)[C@@H](Cc1cccnc1)NC(=O)[C@@H](Cc1ccc(Cl)cc1)NC(=O)[C@@H](Cc1ccc2ccccc2c1)NC(C)=O)C(=O)N[C@@H](Cc1ccc(NC(C)=O)cc1)C(=O)N[C@H](Cc1ccc(NC(C)=O)cc1)C(=O)N[C@@H](CC(C)C)C(=O)N[C@@H](CCCCNC(C)C)C(=O)N1CCC[C@H]1C(=O)N[C@H](C)C(N)=O | 1.2 nM (antagonist) | 50 (≈ 32.3 mM) | 2.4 nM (antagonist) | Antagonist | 2 | 1.99 | –
3 | CC(=O)N[C@H](Cc1ccc2ccccc2c1)C(=O)N[C@H](Cc1ccc(Cl)cc1)C(=O)N[C@H](Cc1cccnc1)C(=O)N[C@@H](CO)C(=O)N[C@@H](Cc1ccc(Nc2n[nH]c(N)n2)cc1)C(=O)N[C@H](Cc1ccc(Nc2n[nH]c(N)n2)cc1)C(=O)N[C@@H](CC(C)C)C(=O)N[C@@H](CCCCNC(C)C)C(=O)N1CCC[C@H]1C(=O)N[C@H](C)C(N)=O.CC(=O)O [PRAZARELIX ACETATE] (Ac-[d2Nal][dPhe(4-Cl)][d3Pal]S[Phe(4-NH(5-NH2triazol-3-yl))][X1]L[Lys(iPr)]P[dA]-NH2) | 1.36 nM (antagonist) | 50 | 1.4 nM (antagonist) | – | 1.03 | 0.32 | 1.39

Now from value to compound, other results behind:

Row | IC50 [3] | solubility [4] [mg/mL] | IC50 [5] | Activity [6] | SMILES | Ratio IC50 [1] | Plasma testosterone level (Rattus norvegicus [2]) [ng/mL] | Activity (Rattus norvegicus [7]) [ng/mL]
4 | 0.6 nM (antagonist) | 50 (≈ 31.9 mM) | 1.7 nM (antagonist) | Antagonist | CS[C@@H](NC(=O)[C@@H]1CCCN1C(=O)[C@H](CCCCNC(C)C)NC(=O)[C@H](CC(C)C)NC(=O)[C@@H](Cc1ccc(NC(C)=O)cc1)NC(=O)[C@H](Cc1ccc(NC(C)=O)cc1)NC(=O)[C@H](CO)NC(=O)[C@@H](Cc1cccnc1)NC(=O)[C@@H](Cc1ccc(Cl)cc1)NC(=O)[C@@H](Cc1ccc2ccccc2c1)NC(C)=O)C(N)=O | 2.83 | 1.97 | –
5 | 0.31 nM (antagonist) | 50 (≈ 32.2 mM) | 2.5 nM (antagonist) | Antagonist | CC(=O)Nc1ccc(C[C@H](NC(=O)[C@H](CO)NC(=O)[C@@H](Cc2cccnc2)NC(=O)[C@@H](Cc2ccc(Cl)cc2)NC(=O)[C@@H](Cc2ccc3ccccc3c2)NC(C)=O)C(=O)N[C@H](Cc2ccc(NC(C)=O)cc2)C(=O)N[C@@H](SC(C)C)C(=O)N[C@@H](CCCCNC(C)C)C(=O)N2CCC[C@H]2C(=O)N[C@H](C)C(N)=O)cc1 | 8.07 | 1.59 | –
